Active and inactive are the calls of the source. How the calls were made is not given here.

The target of assay [1] is Tyrosyl-DNA phosphodiesterase 1 (Homo sapiens, UniProt Q9NUW8). Kind of assay: Inhibition of recombinant TDP1 (unknown origin) using 5'-[32P]-labeled single stranded oligonucleotide DNA containing 3'-phophotyrosine (N14Y) as substrate at 111 uM incubated for 15 mins by PAGE assay.
The target of assay [2] is T1, Tyrosyl-DNA phosphodiesterase 2 (Homo sapiens, UniProt O95551).
T1 sequence (O95551 whole entry): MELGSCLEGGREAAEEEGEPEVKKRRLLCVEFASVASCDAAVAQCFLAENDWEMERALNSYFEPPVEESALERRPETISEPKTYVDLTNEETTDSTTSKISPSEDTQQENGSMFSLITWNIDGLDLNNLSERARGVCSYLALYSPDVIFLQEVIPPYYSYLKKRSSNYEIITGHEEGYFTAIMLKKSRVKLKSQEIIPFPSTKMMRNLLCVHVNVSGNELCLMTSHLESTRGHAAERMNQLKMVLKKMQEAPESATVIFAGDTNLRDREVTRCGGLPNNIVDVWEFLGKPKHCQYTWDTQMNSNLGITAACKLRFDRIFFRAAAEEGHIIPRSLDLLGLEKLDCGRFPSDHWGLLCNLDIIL
Kind of assay: Inhibition of recombinant human TDP2 using 18-mer single stranded oligonucleotide DNA as substrate incubated for 15 mins by PAGE assay. In a few lines:
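1 nM TY18 substrate (α³²P-cordycepin-3′-labelled 18-mer ssDNA) with 25 pM recombinant human TDP2, 15 min at room temperature in LMP2 buffer (pH 7.5, 5 mM MgCl₂). Dose–response at 1.4, 4.1, 12.3, 37, 111 μM, resolved on gels. IC50 is mean ± SD of at least three independent experiments.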

For assay [3], the target named is T1, Tyrosyl-DNA phosphodiesterase 2. Kind of assay: Inhibition of human TDP2 expressed in DT40 cells (TDP2-knockout) using 18-mer single stranded oligonucleotide DNA as substrate incubated for 15 mins by PAGE assay. The method, boiled down: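 Extract from 1 × 10⁷ TDP2−/− DT40 cells complemented with human TDP2, prepared as the TDP1 extracts. 1 nM TY18 substrate (α³²P-cordycepin-3′-labelled 18-mer) with 5 μg/mL extract ± inhibitor, 15 min at room temperature. Products resolved on gel.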

Sequence of Tyrosyl-DNA phosphodiesterase 1 (Q9NUW8 whole entry): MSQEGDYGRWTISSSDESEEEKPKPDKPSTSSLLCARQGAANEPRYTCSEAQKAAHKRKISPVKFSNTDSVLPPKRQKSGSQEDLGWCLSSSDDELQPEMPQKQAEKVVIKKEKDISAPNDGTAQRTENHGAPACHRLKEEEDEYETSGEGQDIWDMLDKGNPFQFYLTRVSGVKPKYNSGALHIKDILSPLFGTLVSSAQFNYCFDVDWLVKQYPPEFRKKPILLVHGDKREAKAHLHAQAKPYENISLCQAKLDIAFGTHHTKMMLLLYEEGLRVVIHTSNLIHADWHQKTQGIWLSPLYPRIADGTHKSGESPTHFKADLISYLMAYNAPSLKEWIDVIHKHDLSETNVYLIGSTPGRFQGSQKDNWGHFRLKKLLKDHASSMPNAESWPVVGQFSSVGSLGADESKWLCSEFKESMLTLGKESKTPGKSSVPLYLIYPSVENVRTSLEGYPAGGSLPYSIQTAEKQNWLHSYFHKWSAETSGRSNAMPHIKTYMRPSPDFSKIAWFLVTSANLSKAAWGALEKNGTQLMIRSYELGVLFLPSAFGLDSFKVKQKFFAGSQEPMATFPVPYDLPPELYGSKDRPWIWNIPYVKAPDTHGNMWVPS

As to `O=C1Cc2cc(-c3cccnc3)ccc2C(=O)N1`, the inhibition result in assay [1] is “inactive”. The results for the IC50 in assay [2] and in assay [3] were 16 µM and 23 µM, respectively.

Consider `O=C1Cc2cc(C(=O)O)ccc2C(=O)N1`, for which the inhibition entry in assay [1] was “inactive”. The half-maximal inhibitory concentration (IC50) (commonly the concentration that inhibits the measured activity by half) in assay [2] was above 111 µM.

For the compound `O=C1Cc2cc(-c3cnc4ccccc4c3)ccc2C(=O)N1`, the inhibition result in assay [1] was “inactive”. For the same compound, the IC50 in assay [2] was 9.3 µM; in assay [3], above 111 µM.

Regarding `COc1ccc(-c2ccc3c(c2)CC(=O)NC3=O)cc1F`, in assay [1], the inhibition result is “inactive”. Moreover, the half-inhibitory concentration (IC50) in assay [2] amounted to 3 µM; in assay [3] it was 4.3 µM.

Consider `CC(=O)Nc1c2c(nn1-c1ccccc1)CC(=O)NC2=O`, for which, in assay [1], the inhibition result was “inactive”. For the same compound, the IC50 in assay [2] was above 111 µM.

Consider `O=C1Cc2ccc(-c3cccc(O)c3)cc2C(=O)N1`, for which the inhibition result in assay [1] was “inactive”. Moreover, the IC50 in assay [2] worked out at 15 µM.

For `O=C1Cc2ccc(-c3cccnc3)cc2C(=O)N1`, the inhibition entry in assay [1] was “inactive”. The IC50 in assay [2] was 20 µM.

As for `O=C1Cc2cc(-c3cccc(O)c3)ccc2C(=O)N1`, in assay [1], the inhibition result was “inactive”. Further, the values for the IC50 in assay [2] and in assay [3] were 13 µM and 35 µM, respectively.

`O=C1Cc2ccc(-c3cccc([N+](=O)[O-])c3)cc2C(=O)N1`: in assay [1], the inhibition entry was “inactive”. The IC50 in assay [2] is 11 µM.

As for `Nc1cccc(-c2ccc3c(c2)C(=O)NC(=O)C3)c1`, the inhibition entry in assay [1] was “inactive”. Moreover, the IC50 in assay [2] was above 111 µM.

With `O=C1Cc2ccccc2C(=O)N1`, the inhibition result in assay [1] is “inactive”. Further, the half-maximal inhibitory concentration (IC50) in assay [2] was 25 µM.

As for `O=C1Cc2cc(-c3cccc(C(=O)O)c3)ccc2C(=O)N1`, in assay [1], the inhibition result was “inactive”. Besides, the half-maximal inhibitory concentration (IC50) is 21 µM in assay [2] and 42 µM in assay [3].

For the compound `O=C1Cc2cc(-c3ccccc3C(=O)O)ccc2C(=O)N1`, the inhibition result in assay [1] was “inactive”. For the same compound, in assay [2], the IC50 was above 111 µM.

With `O=C1NC(=O)c2ccc(Br)c3cccc1c23`, the inhibition entry in assay [1] was “inactive”. In addition, the IC50 in assay [2] was above 111 µM.

Take `O=C1Cc2cc([N+](=O)[O-])ccc2C(=O)N1`: the inhibition result in assay [1] is “inactive”. Besides, in assay [2], the IC50 stood at 19 µM.

As for `O=C1Cc2cc(-c3cccc(Br)c3)ccc2C(=O)N1`, in assay [1], the inhibition entry is “inactive”. Besides, the IC50 is 8 µM in assay [2] and 6.5 µM in assay [3].

`Nc1cccc(-c2ccc3c(c2)CC(=O)NC3=O)c1`: the inhibition entry in assay [1] was “inactive”. Further, the values for the IC50 in assay [2] and in assay [3] were 42 µM and 55 µM, respectively.

Consider `O=C1Cc2ccc(C(=O)c3cccc([N+](=O)[O-])c3)cc2C(=O)N1`, for which, in assay [1], the inhibition result is “inactive”. Further, the concentration for half-maximal inhibition (IC50) in assay [2] was 5.4 µM.

As for `O=C1Cc2cc(-c3cccc(Cl)c3)ccc2C(=O)N1`, the inhibition entry in assay [1] was “inactive”. Besides, the IC50 in assay [2] came to 5.6 µM; in assay [3], 3.3 µM.

As to `O=C1Cc2c(cccc2-c2cccc([N+](=O)[O-])c2)C(=O)N1`, the inhibition result in assay [1] is “inactive”. The IC50 in assay [2] is above 37 µM.

For `O=C1Cc2cccc(I)c2C(=O)N1`, the inhibition result in assay [1] is “inactive”. The IC50 in assay [2] was 7.5 µM; in assay [3], 2.6 µM.

Turning to `O=C1Cc2ccc(-c3ccc(O)cc3)cc2C(=O)N1`, in assay [1], the inhibition entry is “inactive”. In addition, the IC50 in assay [2] was found to be 14 µM.

As for `O=C1Cc2ccc(I)cc2C(=O)N1`, in assay [1], the inhibition result was “inactive”. Further, in assay [2], the half-maximal inhibitory concentration (IC50) was determined as 9.8 µM.

`O=C1Cc2c(cccc2-c2ccco2)C(=O)N1`: the inhibition result in assay [1] was “inactive”. The IC50 in assay [2] is above 111 µM.

Consider `CS(=O)(=O)Nc1cccc(-c2ccc3c(c2)C(=O)NC(=O)C3)c1`, for which the inhibition result in assay [1] was “inactive”. For the same compound, the IC50 in assay [2] came to 4.5 µM.

Regarding `O=C1Cc2cc(Cc3ccccc3)ccc2C(=O)N1`, in assay [1], the inhibition result is “inactive”. In assay [2], the 50% inhibitory concentration (IC50) was above 111 µM.

Take `O=C1Cc2cccc(-c3cccc([N+](=O)[O-])c3)c2C(=O)N1`: the inhibition entry in assay [1] is “inactive”. For the same compound, the IC50 in assay [2] is 19 µM.

Turning to `O=C1Cc2cc(Br)ccc2C(=O)N1`, the inhibition result in assay [1] was “inactive”. Also, the IC50 in assay [2] was 11 µM.

Turning to `O=C1Cc2cc(-c3ccc(F)c(Cl)c3)ccc2C(=O)N1`, the inhibition entry in assay [1] was “inactive”. The IC50 turned out to be 4.1 µM in assay [2] and 5.3 µM in assay [3].

Take `O=C1Cc2cc(-c3ccc(C(F)(F)F)cc3)ccc2C(=O)N1`: in assay [1], the inhibition result was “inactive”. The IC50 in assay [2] amounted to 3.2 µM; in assay [3] it was 2.7 µM.

Regarding `O=C1Cc2ccc(-c3ccco3)cc2C(=O)N1`, the inhibition entry in assay [1] was “inactive”. Moreover, the IC50 in assay [2] was 13 µM; in assay [3] it was 50 µM.

As to `O=C1Cc2cc(-c3ccc(F)cc3F)ccc2C(=O)N1`, the inhibition result in assay [1] is “inactive”. Further, the results for the IC50 in assay [2] and in assay [3] were 4.5 µM and 5.5 µM, respectively.

Regarding `O=C1Cc2ccc(-c3ccco3)cc2C(=O)N1O`, the inhibition entry in assay [1] was “inactive”. The IC50 in assay [2] was above 111 µM.

`O=C1Cc2c(Br)cccc2C(=O)N1`: in assay [1], the inhibition result was “inactive”. Further, in assay [2], the IC50 is above 37 µM.

`CC(=O)c1cccc(-c2ccc3c(c2)CC(=O)NC3=O)c1`: the inhibition result in assay [1] is “inactive”. The IC50 in assay [2] was found to be 5.5 µM; in assay [3], 15 µM.

For `Nc1c2c(nn1-c1ccccc1)CC(=O)NC2=O`, the inhibition result in assay [1] was “inactive”. For the same compound, the half-maximal inhibitory concentration (IC50) in assay [2] is above 111 µM.

On to `O=C1Cc2cc(-c3ccc(Cl)cc3)ccc2C(=O)N1`, for which the inhibition result in assay [1] was “inactive”. Moreover, the IC50 in assay [2] worked out at 6.4 µM; in assay [3], 4.5 µM.

Consider `COc1cccc(OC)c1-c1ccc2c(c1)CC(=O)NC2=O`, for which the inhibition entry in assay [1] was “inactive”. Also, in assay [2], the IC50 is above 37 µM.

Consider `Nc1ccc(-c2ccc3c(c2)CC(=O)NC3=O)cc1`, for which the inhibition result in assay [1] is “inactive”. The half-maximal inhibitory concentration (IC50) in assay [2] was 36 µM; in assay [3], 40 µM.

In the case of `C=CC(=O)Nc1cccc(-c2ccc3c(c2)C(=O)NC(=O)C3)c1`, the inhibition entry in assay [1] is “inactive”. The IC50 in assay [2] was found to be 11 µM.

Consider `NC(=O)c1cccc(-c2ccc3c(c2)CC(=O)NC3=O)c1`, for which the inhibition result in assay [1] was “inactive”. For the same compound, the IC50 in assay [2] came to 16 µM.

With `COc1ccc(OC)c(-c2ccc3c(c2)CC(=O)NC3=O)c1`, the inhibition result in assay [1] is “inactive”. Further, the IC50 in assay [2] was 16 µM.

With `CCOC(=O)C1C(=O)NC(=O)c2ccc(Br)cc21` (configuration not stated), the inhibition entry in assay [1] is “inactive”. Further, the half-inhibitory concentration (IC50) in assay [2] is 14 µM.

For the compound `Nc1c2c(nn1-c1ccc(F)cc1)CC(=O)NC2=O`, the inhibition entry in assay [1] is “inactive”. Also, the IC50 in assay [2] was above 111 µM.

Consider `O=C1Cc2ccc(-c3cccc(Cl)c3)cc2C(=O)N1`, for which the inhibition result in assay [1] is “inactive”. Further, the IC50 in assay [2] is 1.7 µM; in assay [3], 3.2 µM.

For the compound `CS(=O)(=O)Nc1ccc(-c2ccc3c(c2)CC(=O)NC3=O)cc1`, the inhibition result in assay [1] is “inactive”. In addition, the IC50 in assay [2] came to 1.9 µM; in assay [3] it was 2.2 µM.

With `O=C1Cc2cc(-c3cccc([N+](=O)[O-])c3)ccc2C(=O)N1`, the inhibition entry in assay [1] is “inactive”. Besides, the IC50 in assay [2] was 10 µM; in assay [3], 25 µM.

As to `O=C1Cc2cccc(-c3cccc(O)c3)c2C(=O)N1`, in assay [1], the inhibition entry was “inactive”. Moreover, the IC50 in assay [2] is 26 µM.

Consider `O=C1Cc2cc(C(F)(F)F)ccc2C(=O)N1`, for which the inhibition result in assay [1] is “inactive”. The IC50 in assay [2] came out at 7 µM; in assay [3], 3.5 µM.

Turning to `C=CC(=O)Nc1ccc(-c2ccc3c(c2)CC(=O)NC3=O)cc1`, in assay [1], the inhibition result is “inactive”. The IC50 in assay [2] worked out at 10 µM.

In the case of `CS(=O)(=O)Nc1cccc(-c2ccc3c(c2)CC(=O)NC3=O)c1`, the inhibition result in assay [1] was “inactive”. The IC50 in assay [2] was 18 µM; in assay [3], 25 µM.

For the compound `O=C1Cc2cc(-c3ccc(C(=O)O)cc3)ccc2C(=O)N1`, the inhibition entry in assay [1] is “inactive”. In assay [2], the IC50 stood at 30 µM.

As for `O=C1Cc2ccc(-c3ccc(Br)cc3)cc2C(=O)N1`, the inhibition entry in assay [1] was “inactive”. In addition, the IC50 in assay [2] was 7.1 µM.

For `O=C1Cc2cc(C(=O)c3cccc([N+](=O)[O-])c3)ccc2C(=O)N1`, the inhibition result in assay [1] is “inactive”. The concentration for half-maximal inhibition (IC50) in assay [2] is 11 µM.

`O=c1[nH]c(=O)c2ccc(-c3ccccc3)cc2[nH]1`: the inhibition result in assay [1] is “inactive”. In assay [2], the IC50 was above 111 µM.

Regarding `Nc1c2c(nn1-c1ccccn1)CC(=O)NC2=O`, the inhibition entry in assay [1] is “inactive”. In addition, the IC50 in assay [2] is above 111 µM.

With `O=C1NC(=O)c2ccc(-c3ccco3)c3cccc1c23`, in assay [1], the inhibition entry was “inactive”. In addition, in assay [2], the IC50 is above 111 µM.

As for `O=C1Cc2cc(-c3cccc(-c4ccccc4)c3)ccc2C(=O)N1`, the inhibition result in assay [1] was “inactive”. Also, in assay [2], the IC50 is above 111 µM.

Values taken from ChEMBL document CHEMBL3792345, “Isoquinoline-1,3-diones as Selective Inhibitors of Tyrosyl DNA Phosphodiesterase II (TDP2)” (J Med Chem, 2016).
